Screening results (PubChem BioAssay)
ATG4B inh = inhibitors of human ATG4B cysteine protease; Q9Y4P1; ATG4B cleavage of LC3-PLA2, NBD-HPC fluorescence, 1 h; inhibition, % at 8.33 µM; 340,000 tested, 0.51% active; AID 504462; in the data active means inhibition above about 40%
Target sequence (Q9Y4P1 whole entry, looked up): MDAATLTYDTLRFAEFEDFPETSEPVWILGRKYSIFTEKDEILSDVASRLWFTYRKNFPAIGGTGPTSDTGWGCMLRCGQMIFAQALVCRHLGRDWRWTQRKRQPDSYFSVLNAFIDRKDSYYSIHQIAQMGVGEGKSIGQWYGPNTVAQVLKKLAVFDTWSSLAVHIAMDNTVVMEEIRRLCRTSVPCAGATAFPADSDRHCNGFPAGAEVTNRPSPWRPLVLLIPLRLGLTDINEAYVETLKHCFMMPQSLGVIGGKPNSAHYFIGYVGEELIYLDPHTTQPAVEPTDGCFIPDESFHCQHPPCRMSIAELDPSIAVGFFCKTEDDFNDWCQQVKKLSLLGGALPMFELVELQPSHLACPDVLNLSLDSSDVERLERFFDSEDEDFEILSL
ABCB6 inh MLPCN = blocks the human ABCB6 transporter. Q9NP58. K562-ABCB6 porphyrin accumulation, flow cytometry, 1 h; hits give low values. fluorescence ratio to DMSO, % at 10 µM. 360,000 tested, 0.19% active;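 active means fluorescence ratio to DMSO below 75%, the collection mean minus 3 SD; inconclusive means too few cells collected in the well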;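 further: signal is porphyrin accumulated inside mitochondria; 100% equals median channel fluorescence of DMSO control wells; lower ratio means ABCB6 inhibition with less porphyrin fluorescence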
Myeloid diff 2 = promotes myeloid progenitor differentiation; calls only at 10 µM; 360,000 tested, 1% active; ER-HoxA9 myeloid progenitors, lysozyme-GFP differentiation, flow cytometry;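 active means normalized GFP-positive differentiation at or above the plate's own cutoff, the solvent-only control mean plus 3 SD; inconclusive means no clear call, values can overlap the other calls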;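 further: cells exposed to compound for four days before flow analysis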
CendR NRP1 mod = modulators of CendR peptide binding to human neuropilin-1 | O14786 | inhibition, % at 25 µM | FAM-RPARPAR peptide binding to NRP-1, fluorescence polarization | 360,000 tested, 0.85% active;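 active means inhibition or corrected inhibition above about 18%, plus a signal ratio from 0.5 to 1.5, limit read from the data, passing the limit was not always enough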
Granule exo inh = lytic granule exocytosis inhibition. 360,000 tested, 0.66% active. TALL-104 LAMP-1 surface exposure, flow cytometry; cells stimulated with thapsigargin and PMA. inhibition, % at 10 µM;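 active means inhibition above about 55%, limit read from the data; inconclusive means no clear call, values can overlap the other calls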
Arr AP2 block = blocks beta-arrestin peptide binding to AP2 adaptin | FITC-arrestin peptide / GST-AP2 beads, flow cytometry; AP2 beta2 appendage carries R879A mutation | inhibition, % at 10 µM | 340,000 tested, 0.31% active | AID 504490;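 active means inhibition above a set limit, near 3 SD of compounds lacking own fluorescence, cut at about 54% in these data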;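 further: plate controls were DMSO wells for no effect and 5 µM unlabelled arrestin peptide for full effect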
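Assay system: GST-AP2 R879A bound to glutathione beads, E. coli-expressed; Medium: PBS with 0.05% Tween 20 and 0.1% BSA; Also added: fluorescein-tagged arrestin peptide at 50 nM final; Timing: 12 min plus 1 h, RT; Measured by: flow cytometry, FL1 (488/535 nm); Evaluation: percent drop in bead-associated FITC signal.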
An asterisk follows results filed as active; i = inactive; u = inconclusive; x = no result given; + = active, no number. Shown are actives, neighbours in structure and some others; about 3.3% of the full set was active somewhere.

SMILES	ATG4B inh	ABCB6 inh MLPCN	Myeloid diff 2	CendR NRP1 mod	Granule exo inh	Arr AP2 block
CC(C)(C)c1ccc(CC(=O)N2CCC2(C)C(=O)NS(=O)(=O)c2cccc(OC(F)F)c2)cc1 (centres undefined)	x	97	i	4	19	x
O=C(CCn1c(=O)oc2cc(Cl)ccc21)Nc1ccc(N2CCOCC2)cc1	5	100	+	13	-2	-3
CCc1nc2ccc(C(=O)NCCCn3ccnc3)cn2c1N(C)C(=O)COc1ccccc1	x	100	i	10	u	x
CCCCn1c(-c2cccs2)nc2nc3ccccc3nc21	-7	100	i	3	-4	-5
O=[N+]([O-])c1c(NCCCO)cc(Sc2nc3ccccc3s2)c2nonc12	-3	92	u	6	40	6
O=C(Nc1nc2ccccc2s1)C1c2ccccc2Oc2ccccc21	-11	99	+	-3	-2	-1
CN(C)CCCNc1cc(C(C)(C)C)nc2c(-c3ccc(Cl)cc3)cnn12	7	84	i	5	65*	20
Cc1cc(SCC(=O)OCC(=O)c2c(N)n(C)c(=O)n(C)c2=O)c(C)cc1Br	-14	106	i	-6	-2	-5
CCn1cc(C(=O)NC(C)C23CC4CC(CC(C4)C2)C3)cn1 (centres undefined)	-9	94	+	-2	-3	8
Cn1c(=O)c([N+](=O)[O-])c(NCc2ccc3c(c2)OCO3)c2ccccc21	-10	97	i	4	0	4
C[C@@H](NC(=O)c1nc[nH]c1C(=O)NC1CCN(C(=O)OC(C)(C)C)CC1)c1ccccc1	3	96	i	22*	7	3
CCN(CC)C(=O)Cn1cc(S(=O)(=O)Cc2cccc([N+](=O)[O-])c2)c2ccccc21	-4	101	u	24*	2	-7
C=C1c2ccccc2S(=O)(=O)N(Cc2ccccc2)C1COCc1ccccc1 (centres undefined)	-13	92	i	28*	-4	3
COc1ccc(N2CCN(C(=O)COC(=O)/C=C/c3ccc(C(F)(F)F)cc3)CC2)cc1	-4	94	+	0	7	52
O=C(CCNC(=O)c1ccccc1Cl)OCC(=O)c1ccccc1	6	102	i	7	8	49
CCOC(=O)c1cc2c(c(-c3ccccc3)n1)[C@H](CCO)N(S(=O)(=O)C(C)(C)C)C2	5	102	i	6	-4	17
CN1C(=O)N(S(=O)(=O)c2ccc(F)c(F)c2F)C(=O)C1(C)C	-8	99	+	1	3	-1
Cc1nn(-c2ccccc2)nc1CNC(=O)C1CCC1	7	104	i	25*	-6	-5
COCCNCCCOc1ccc(C)cc1Br	3	88	i	-7	7	18
CCN1CCCC1CNC(=O)c1ccc2c(c1)NC(=O)/C(=C\c1ccc(C)cc1)S2 (centres undefined)	4	100	i	-7	61*	-5
CCCCN(CCCC)CCNC(=O)CN1C(=O)COc2ccc(S(=O)(=O)N3CCC(C)CC3)cc21	-7	101	i	11	-1	-9
O=C(Cn1c(CO)nc2ccccc21)NCc1ccc2c(c1)OCO2	-1	107	i	-7	5	1
COc1cc(/C=N/NC(=O)c2cc(-c3cccn3C)n[nH]2)cc(OC)c1OC	-12	101	i	-11	0	-1
CCOC(=O)C1=C(C)NC2=C(C(=O)CC(c3cccs3)C2)C1c1cccs1 (centres undefined)	-11	116	+	9	45	-2
Cc1ccc(-n2c(SCC(=O)c3c(N)n(C)c(=O)n(C)c3=O)nc3sc4c(c3c2=O)CCCC4)c(C)c1	10	101	+	4	4	-6
SMILES	ATG4B inh	ABCB6 inh MLPCN	Myeloid diff 2	CendR NRP1 mod	Granule exo inh	Arr AP2 block
CCN1CCN(CC2CC3C=CC2C3)CC1 (centres undefined)	-4	99	i	31*	19	-52
CC[C@@]12C(=O)N(c3ccc(OC)cc3)C(=O)N1[C@H](c1cccc(C)c1)[C@@H]1C(=O)N(Cc3ccccc3)C(=O)[C@@H]12	-13	99	i	35*	-5	-1
COc1ccccc1CN1CC(C(=O)NCc2cc(C)on2)CCC1=O (centres undefined)	1	96	i	-12	0	33
O=C(NCCc1ccccn1)c1c(-c2ccsc2)sc2ccccc12	1	92	+	-10	-2	-7
Cc1cccc(Oc2ccc(Cl)cc2N)c1	11	94	i	29*	-3	9
CCCCOC(=O)c1ccc(NC(=O)COC(=O)CSc2nc(C)cc(C)n2)cc1	-11	99	i	-18	-1	-1
COc1ccc2c(c1)CC=C1C2CCC2(C)C(=O)C(=NO)CC12 (centres undefined)	-16	102	i	12	91*	-24
C=C1CCN([C@@H](CC(C)C)C(=O)NCCCc2ccccc2)S(=O)(=O)c2ccccc21	-6	98	i	30*	-16	3
Cc1cccc(N2CCN(C(=S)c3ccc(-c4ccccc4[N+](=O)[O-])o3)CC2)c1	0	106	i	0	6	7
Cc1cc(/C=C2/SC(=S)N(c3cccc(Cl)c3)C2=O)c(C)n1-c1cccnc1	-7	336	+	-98	6	-8
Cc1ccc(S(=O)(=O)Nc2cccc(C(=O)N3CCCC3)c2)cc1F	-1	105	i	3	-7	6
Cc1ccc(NCC(=O)c2ccccc2)cc1Cl	4	94	i	-18	-2	3
COc1cc(/C=C/C(=O)OCC(=O)Nc2cc(C(F)(F)F)ccc2N2CCOCC2)ccc1O	-13	95	i	-2	2	11
O=C(c1ccc(-c2cccc(Cl)c2)o1)N1CCN(c2ccc([N+](=O)[O-])cc2)CC1	-10	99	i	29*	2	20
COc1ccc(CCN2C(=O)CSC2=Nc2ccc(C(C)C)cc2)cc1OC	-4	93	+	6	1	-25
COc1ccc(Br)cc1CSC(=N)N	-5	99	i	4	2	30
CC(C)(C)OC(=O)N1CCC(NC(=O)c2[nH]cnc2C(=O)Nc2cccc(Cl)c2)CC1	5	99	i	33*	9	2
